According to ChEMBL document CHEMBL1122747, “Potential antitumor agents. 42. Structure-activity relationships for acridine-substituted dimethyl phosphoramidate derivatives of 9-anilinoacridine” (J Med Chem, 1984):
pIC50: −log10 of the molar value.

What was measured:
P388 [1] = assay: In vivo inhibition of P388 in mice for optimal (highest nonacutely toxic) dose (OD); type: functional, Mus musculus
How it was run: (§1)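 F1 (DBA/2J × C57BlJ) mice, 19-21 g, either sex, inoculated with 10^6 P388 leukemia cells on day 0. Drug given ip in 0.1 mL 30% aqueous ethanol on days 1, 5 and 9, as a solution or, at highest doses, as a sonicated suspension. Doses stepped down from a toxic level at 0.67-fold intervals. Groups of six mice; ILS relative to 20-30 controls. OD is the highest nonacutely toxic daily dose.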

[2] = Lipophilicity (Rm) (liquid chromatography); type: physicochemical
How it was run: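 Rm is measured for drug cations at pH 2 by liquid-liquid chromatography on a cellulose support.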

P388 [3] = assay: Tumor cell selectivity (ILSmax values) was evaluated in vivo for the percentage increase in life span of treated animals over that of P388 tumor bearing untreated control animals; h=ILS of >50% could not be obtained at any dose level; type: functional, organism-based; details: Mus musculus; how it was run: as §1
L1210 = assay: In vitro test for 50% reduction of cell number (of control) after 70 hr incubation with cultures of murine L1210 leukemia cells; type: functional; details: Mus musculus, L1210, 70 h; read-out: ID50 (the source's name)
P388 [4] = assay: Dose of drug needed to provide a percentage increase in life span of tumor-bearing mice in vivo of […]% compared to untreated controls after inoculation of 10e6 P388 leukemia cells; h=ILS of >50% could not be obtained at any dose level; type: functional, organism-based; details: Mus musculus
[5] = Binding affinity towards poly[d(A-T)] (fluorometric method); type: ADME
How it was run: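 Log R for binding to poly[d(A-T)] measured fluorometrically, corrected for quenching.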

P388 [6] = assay: Tumor cell selectivity (ILSmax values) was evaluated in vivo for the percentage increase in life span of treated animals over that of P388 tumor bearing untreated control animals; h=ILS of >20% could not be obtained at any dose level; type: functional, organism-based; details: Mus musculus; how it was run: as §1

Row | Rm [2] | pIC50 (L1210) | Log K [5] | SMILES | OD (P388 [1]) [mg/kg/day] | Activity (P388 [3]) | D50 (P388 [4]) | Activity (P388 [6])
1 | 0.15 | 5.42 | 5.62 | CS(=O)(=O)Nc1ccc(Nc2c3ccccc3nc3ccc(Cl)cc23)cc1 | 150 | ILS not obtained | ILS not obtained | –
2 | -0.2 | < 5.66 | 5.3 | CS(=O)(=O)Nc1ccc(Nc2c3ccccc3nc3cc(S(C)(=O)=O)ccc23)cc1 | 150 | ILS not obtained | ILS not obtained | –
3 | -0.04 | 5.60 | 6 | COc1ccc2nc3ccccc3c(Nc3ccc(NS(C)(=O)=O)cc3)c2c1 | 150 | – | ILS not obtained | ILS not obtained

Row | SMILES | Rm [2] | pIC50 (L1210) | Log K [5] | OD (P388 [1]) [mg/kg/day] | Activity (P388 [3]) | D50 (P388 [4]) | Activity (P388 [6])
4 | COP(=O)(Nc1ccc(Nc2c3ccccc3nc3ccc(Cl)cc23)cc1)OC | 0.37 | 6.05 | 6.17 | 100 | ILS not obtained | ILS not obtained | –
